# Tb MetRS inh = T. brucei MetRS inhibitors, primary screen, biochemical, luminescence. methionyl-tRNA synthetase (Trypanosoma brucei brucei). purified T. brucei MetRS, ATP depletion, Kinase-Glo luminescence. inhibition, % at 11.9 µM. actives 0.4% (n = 360,000). AID 624268, 2012;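 active = inhibition above a per-plate cutoff of the control wells' mean inhibition plus 3 SD, cut at about 5.5% in these data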;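 note: 0% = DMSO wells median and 100% = median of wells with control inhibitor compound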
#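 Test system: purified T. brucei MetRS enzyme. Also added: ATP, methionine and E. coli bulk tRNA substrates. Compound: 11.9 µM single point. Schedule: 15 min enzyme-compound preincubation, 2 h reaction, 10 min detection, 25 °C. Signal: luciferase luminescence of residual ATP, Kinase-Glo. Evaluation: percent inhibition versus plate control medians. Controls: DMSO wells, low control.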
# NALP1 inh = NALP1 inflammasome inhibitors in reconstituted yeast, colorimetric, S. cerevisiae, triplicate retest | S. cerevisiae NALP1/ASC/caspase-1 growth, X-gal OD620, 72 h | inhibition, % at 10 µM | actives 0.61% (n = 280,000) | AID 2071, 2009; in the data active = inhibition mostly above about 24%, no sharp cut-off; inactive = mostly below about 32%
# NALP3 yeast inh = NALP3 inflammasome inhibitors in reconstituted yeast, primary screen, luminescence, uHTS; AID 2825, 2010; inhibition, % at 10 µM; Yeast reconstituted NLRP3/ASC/caspase-1, beta-gal luminescence, 24 h; actives 0.39% (n = 330,000);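 active = inhibition of 50% or more; inactive = inhibition below 50%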;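 note: plate controls were induced DMSO wells for no effect and uninduced yeast grown without galactose for full effect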
# MC4R antagonist = MC4R antagonists of cAMP signaling, primary screen, cell-based, TR-FRET, antagonist arm of biased-ligand search | MC4R-expressing cells, MTII-stimulated cAMP, LANCE TR-FRET | inhibition, % at 6.5 µM | Melanocortin receptor 4 (Homo sapiens), P32245 | actives 0.48% (n = 360,000);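 active = inhibition above its plate's cutoff, the mean of tested wells on that plate plus 3 SD, cut at about 29% in these data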;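 note: 0% = Melanotan II alone and 100% = Melanotan II plus saturating MCL0020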
# Target sequence (P32245 whole entry, looked up): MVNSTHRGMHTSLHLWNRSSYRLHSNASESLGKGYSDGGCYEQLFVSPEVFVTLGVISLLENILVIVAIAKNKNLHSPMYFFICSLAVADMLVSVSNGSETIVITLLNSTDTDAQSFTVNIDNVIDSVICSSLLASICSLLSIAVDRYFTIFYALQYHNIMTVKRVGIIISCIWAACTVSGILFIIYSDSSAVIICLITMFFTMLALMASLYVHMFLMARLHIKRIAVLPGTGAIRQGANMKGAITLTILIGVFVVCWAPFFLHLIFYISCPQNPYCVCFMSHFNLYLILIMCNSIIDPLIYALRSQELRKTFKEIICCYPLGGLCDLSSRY
#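 System: U2OS cells stably expressing human melanocortin 4 receptor (MC4R). Reagent: Melanotan II challenge after compound preincubation. Doses: 6.5 µM. Times: 30-min compound, 1-h challenge, 1-h detection, room temperature. Measured by: TR-FRET with Eu-cAMP and labeled anti-cAMP, 671 nm. Replicates: singlicate.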
# Bfl-1 A1 inh = caspase 3/7 activation in MEF A1-2A-BIM cells, primary screen, A1 inhibitor project, cell-based, luminescence, HTS; AID 2462, 2010; actives 0.066% (n = 330,000); caspase activation, % (concentration not given with the values); Caspase-Glo 3/7 luminescence, 3 h; percent of clofoctol response, vehicle zero;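 active = over half of replicate activation scores above 10%, or exactly half above 10 with the replicate mean above 10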
# MC4R ag barr = MC4R agonists recruiting beta-arrestin, primary screen, cell-based, luminescence, agonist arm of biased-ligand search | Melanocortin receptor 4 (Homo sapiens), P32245 | actives 0.98% (n = 360,000) | AID 540308, 2011 | activation, % at 8.9 µM | U2OS MC4R beta-arrestin complementation; percent of melanotan II response, DMSO zero;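 active = activation above a per-plate cutoff, the mean activation of sample wells on that plate plus 3 SD, cut at about 8% in these data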
# Active calls of the source: *; / = no result shown. In the library only some 2.5% were active in any assay of this set; here they are far more common.
SMILES,Tb MetRS inh,NALP1 inh,NALP3 yeast inh,MC4R antagonist,Bfl-1 A1 inh,MC4R ag barr
CCCCn1c(NC(=O)c2ccco2)c(S(=O)(=O)c2ccc(C)cc2)c2nc3ccccc3nc21,2.9,15.8,/,-0.3,/,-0.4
CCOC(=O)CCCCCC(=O)Nc1ccc2c(c1)C(=O)N([C@H](C)CO)C[C@@H](C)[C@H](CN(C)Cc1ccc3c(c1)OCO3)O2,0.1,/,15.4,-5.0,-0.1,-0.9
Cc1ccccc1Oc1cc(-n2ncc(Cl)c(Cl)c2=O)ncn1,-0.1,30.8,/,50.5*,-1.2,-3.7
Brc1ccc(Oc2nnnn2-c2ccccc2)cc1,-0.8,-30.8,-3.3,8.6,-0.1,-0.8
Cc1ccccc1CSCCNC(=O)Nc1ccccc1,5.3,-10.0,9.3,2.8,0.2,2.8
CN1CCN(CC(=O)N2CCn3c4c(c5cc(C6CCCCC6)ccc53)CCCC42)CC1 (centres undefined),-1.0,22.4,12.7,-4.7,-0.1,27.4*
Cc1ccc(CCNC(=O)c2cc(-c3ccncc3)nc3ccc(S(=O)(=O)N4CCOCC4)cc23)cc1,-0.5,10.6,5.7,-2.3,6.4*,0.2
N#Cc1cccnc1N1CCN(C(C(=O)NC2CCCC2)c2ccc(F)cc2)CC1 (centres undefined),-0.6,/,/,/,/,/
CC(=O)O/N=C/c1c(N2CCOCC2)n(C)c2ccccc12,-0.6,28.7*,2.3,-6.0,-0.3,-1.5
Cc1cc(Cl)ccc1OC(C)C(=O)NCCCCc1ccccc1 (centres undefined),-0.4,-10.4,14.1,14.5,-0.2,9.0*
O=C(Cn1nnc(-c2ccccc2NC(=O)c2ccccc2F)n1)NCc1ccco1,-0.1,-4.1,12.5,22.7,2.5,-0.1
O=C1C(=O)c2c(C(=O)c3ccccc3)coc2-c2ccccc21,-0.1,11.1,0.8,-16.4,-0.5,8.7*
Cc1ccc(F)cc1S(=O)(=O)NCc1ccc(N2CCN(C)CC2)cc1,-0.1,31.3*,11.0,2.2,1.5,1.1
CC1CCCC(C)N1C(=O)CN1C(=O)NC2(CCOc3ccccc32)C1=O (centres undefined),-0.2,/,-7.4,6.4,/,-2.7
O=C(Nc1ccc([N+](=O)[O-])cc1)c1nc[nH]c1C(=O)NC1CCCCC1,-0.1,28.1,30.2,4.3,47.4*,-2.8
Cc1[nH]c2ccccc2c1C(=O)C(=O)N1CCN(C)CC1,-0.1,-4.1,10.0,-0.1,0.4,2.1
N#C/C(=C(/O)COC(=O)COc1cccc(Br)c1)c1nc2ccccc2[nH]1,-0.1,/,15.8,6.1,0.0,19.9*
COc1cc(CNC(C)(C)CO)cc(Br)c1OCc1ccc(Cl)cc1Cl,-0.1,58.2*,10.2,3.7,-0.1,5.8
Cc1cc(N/N=C/c2ccccc2O)nc(-c2ccccc2O)n1,0.4,23.7,21.6,-0.1,-0.7,-1.1
C=CCn1c(SCC(=O)c2c(N)n(C)c(=O)n(C)c2=O)nnc1-c1ccccc1F,-0.5,36.8*,-3.8,1.0,1.2,-1.4
N#Cc1ccc(C(=O)OCCc2cc3ccccc3c(=O)o2)cc1,0.0,/,43.5,-2.2,0.7,0.5
CC(C)c1ccc(/C=C/C(=O)Nc2ccc(CN3CCOCC3)cc2)cc1,-0.2,39.5*,24.6,21.6,1.0,2.2
C=C1CCN([C@@H](Cc2ccccc2)C(=O)NCc2ccc(Cl)cc2)S(=O)(=O)c2ccccc21,-0.2,/,7.6,9.8,-1.8,1.2
CS(=O)(=O)c1nc(-c2cccs2)cc(C(F)(F)F)n1,/,11.7,27.9,/,8.2*,/
O=S(=O)(NC1CC1)c1ccc(S(=O)(=O)N2CCCC3(CCCCC3)C2)cc1,-0.1,-8.3,7.8,10.3,-0.1,9.8*
SMILES,Tb MetRS inh,NALP1 inh,NALP3 yeast inh,MC4R antagonist,Bfl-1 A1 inh,MC4R ag barr
Cn1cccc1CC(=O)NNC(=O)Nc1ccc(Cl)cc1,0.0,-2.4,-4.9,0.5,0.2,-0.9
COc1ccc(C(=O)Nc2ccc(SC(F)F)cc2)cc1,-0.5,37.5,21.8,3.0,-2.8,3.4
N#C/C(=C/c1ccc(N2CCCCCC2)o1)c1cccc(F)c1,-0.5,21.2,28.1,10.5,1.8,8.7*
O=C(Nc1cc(C(F)(F)F)ccc1-n1cncn1)c1ccc(F)cc1Cl,-0.2,/,14.8,5.2,0.9,-2.9
CCCCSCCCNC(=O)Nc1cccc(OC)c1,0.7,40.1*,12.9,2.2,-0.2,0.3
OC(c1ccccc1)c1ncc(-c2ccccc2Cl)[nH]1 (centres undefined),-0.2,/,/,-12.2,/,-2.2
Cc1nc(SC(C)C(=O)NC2CCCC2)c2ccccc2n1 (centres undefined),-0.5,/,28.5,-9.2,0.5,-2.4
CCCCN(C)C(=S)Nc1ccc(Oc2ccccc2)cc1,-0.2,28.6,26.3,-3.2,-0.3,-0.8
CCOC(=O)CC1C(=O)NCCN1C(=O)c1c(Cl)cccc1Cl (centres undefined),-0.2,2.9,14.1,8.1,0.0,-2.1
CCOC(=O)c1[nH]c2ccc(Cl)cc2c1NC(=O)c1nonc1C,0.0,9.4,-2.4,3.7,0.7,8.9*
CC(C)(C)c1ccc(C(O)c2ncc(-c3ccccc3F)[nH]2)cc1 (centres undefined),0.4,/,/,-0.1,/,8.2*
CCCn1c(N)c(N(CCOC)C(=O)c2cc3ccccc3cc2OC)c(=O)[nH]c1=O,-0.1,/,10.6,7.9,-0.9,-1.4
CCOCCCNCc1cn(-c2ccc(F)cc2F)nc1-c1ccccc1C,0.2,26.8*,12.5,8.4,-0.4,2.0
Cc1cc(C)c(NC(=O)C2CCCN2CCC(C)C)c(C)c1 (centres undefined),0.0,-78.8,4.3,5.5,1.1,0.1
Cn1c(N)c(C(=O)CSc2nnc(-c3ccccc3F)n2C2CC2)c(=O)n(C)c1=O,-0.8,34.3*,12.3,-5.4,1.2,-1.4
NC(=O)c1ccc(NC(=O)COC(=O)c2ccccc2Nc2ccccc2)cc1,-0.5,11.3,9.6,2.4,0.0,-3.4
N#CCC(CNc1ncc(C(F)(F)F)cc1Cl)OC(=O)c1cccc([N+](=O)[O-])c1 (centres undefined),-0.4,36.5,10.9,-0.7,0.1,9.1*
CN(CC(=O)Nc1ccc(Cl)cc1)C(=O)CCNC(=O)c1ccc(Cl)cc1,2.7,/,1.1,-0.7,0.2,-2.5
CCCC(=O)NC(NC(=S)Nc1ccc(S(N)(=O)=O)cc1)C(Cl)(Cl)Cl (centres undefined),-0.3,14.2,5.8,16.3,0.5,-1.5
COc1ccc(NC(=O)CN2C(=O)NC3(CCCC3)C2=O)cc1OC,-0.4,16.7,25.2,1.6,-3.0,0.1
CCn1c(CCCOc2ccc(Cl)cc2Cl)nnc1SCC(=O)Nc1cccc(F)c1,0.5,4.4,-11.6,5.5,0.3,9.8*
OC(c1ccc(-c2ccccc2)cc1)c1ncc(-c2ccc(C(F)(F)F)cc2)[nH]1 (centres undefined),0.0,/,/,10.8,/,9.5*
